High-throughput results deposited in PubChem by several laboratories.
Ins promoter up – insulin promoter activators in MIN6 cells, imaging, high-content screening, mouse beta cells | MIN6 insulin promoter-GFP reporter; hits give high values | z-score at 5 µM | actives 0.3% (n = 190,000) | AID 1625, 2009;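 active = z-score above 3 at 5 µM with at least 500 cells counted in the well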
ROMK mod – ROMK potassium channel modulators, primary screen, cell-based, thallium flux, MLSMR library | ATP-sensitive inward rectifier potassium channel 1 (Homo sapiens), P48048 | Tet-inducible ROMK, thallium flux fluorescence; actives lie on both sides | B-score at 10 µM | actives 2% (n = 130,000) | AID 1918, 2009;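 active = signal ratio slope over the read window, or its plate-corrected B-score, at least 3 SD from the plate mean, either direction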;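 also: B-score of the F/F0 ratio slope over 7 to 12 s after thallium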
Target sequence (P48048 whole entry, looked up): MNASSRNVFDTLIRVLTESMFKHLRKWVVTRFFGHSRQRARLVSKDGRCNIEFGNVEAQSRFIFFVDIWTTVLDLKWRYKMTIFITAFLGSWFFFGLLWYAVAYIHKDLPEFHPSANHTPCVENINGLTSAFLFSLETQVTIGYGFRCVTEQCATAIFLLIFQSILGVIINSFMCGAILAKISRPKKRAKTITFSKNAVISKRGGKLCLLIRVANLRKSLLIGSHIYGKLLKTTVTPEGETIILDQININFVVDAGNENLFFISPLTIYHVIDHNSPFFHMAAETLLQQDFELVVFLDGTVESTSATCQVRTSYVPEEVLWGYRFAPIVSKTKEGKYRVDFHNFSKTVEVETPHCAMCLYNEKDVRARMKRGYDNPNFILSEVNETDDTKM
ABCB1 inh – ABCB1 efflux pump inhibitors, primary screen, cell-based, multiplex, flow cytometry, ABCG2 counter-screen | inhibition, % at 6.6 µM | CCRF-Adr cells, JC-1 efflux | actives 0.067% (n = 190,000); in the data active = inhibition above about 40%;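 also: 0% = vehicle and 100% = reference inhibitor; higher value means more JC-1 retained so stronger ABCB1 efflux block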
SDO1 yeast rescue – growth rescue of sdo1-depleted yeast, primary screen, S. cerevisiae, bone marrow failure model | S. cerevisiae sdo1-depleted JHY4D growth rescue, OD600 30 h; hits give high values; pdr5 snq2 efflux-pump mutant strain | z-score at 10 µM | actives 0.21% (n = 140,000);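 active = z-score above 3 at both the 24 hr and the 30 hr optical density reads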;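 also: z-score against mean and SD of all compound wells on the same plate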
Autophagy HCS – autophagy modulators in MEF cells, primary screen, imaging, high-content, MEF GFP-LC3. calls only at 10 µM (by protocol). actives 0.98% (n = 190,000). MEF GFP-LC3 puncta imaging; test concentration mostly 10 µM;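 active = percentage of spot-positive cells more than 3 SD above its plate mean, without a fluorescence outlier flag or 80% toxicity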;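 also: spot-positive cell cutoff set from DMSO-treated cells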
ABCG2 inh – ABCG2 efflux pump inhibitors, primary screen, multiplex with ABCB1, IgMXP3 cells, flow cytometry; Broad substrate specificity ATP-binding cassette transporter ABCG2 (Homo sapiens), Q9UNQ0; JC-1 efflux; inhibition, % at 6.6 µM; actives 0.1% (n = 190,000); AID 1325, 2008;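 active = inhibition above 80%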;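 also: 0% = DMSO and 100% = nicardipine control wells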
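Test system: IgMXP3 (ABCG2) plus far-red-tagged CCRF-Adr (ABCB1) cells / Amount: 3 million cells/mL in well / Reagent: JC-1 transporter substrate / Timing: 10 min compound exposure, 25 °C / Signal: flow cytometry, 530 nm JC-1 signal / Read-out: percent efflux inhibition, scaled nicardipine 100% to DMSO 0% / Benchmarks: nicardipine as high control, DMSO as low control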
* = called active by the depositor; i = inactive; x = not tested or not shown; + = active, no number. This is a sample that favours compounds with a hit; in the whole collection about 2.3% have one here.

SMILES	Ins promoter up	ROMK mod	ABCB1 inh	SDO1 yeast rescue	Autophagy HCS	ABCG2 inh
CCCCCCCC[n+]1c(C)n(-c2ccccc2)c2ccc(NC(C)=O)cc21	-4.5	-1.5	0	x	i	0
C=CCNC(=O)c1c2c(nc3ccccc13)-c1ccccc1CC2	4.5*	x	1	-0.57	i	3
Cc1ccc(OCC(=O)N/N=C/c2cc([N+](=O)[O-])ccc2N2CCCCC2)cc1	-0.58	x	2	-0.61	+	15
Cc1cc(C)cc(N=C2SC(CC(=O)Nc3ccccc3)C(=O)N2CCN2CCOCC2)c1 (stereo not drawn)	-0.72	0.41	4	x	+	12
O=C(CSc1nc2ccccc2c(=O)n1CCCN1CCOCC1)N1CCN(c2ccccc2)CC1	-0.37	1	2	x	+	5
O=C(CN1CCOCC1)N1CCN(c2ccc3ccccc3n2)CC1	0.58	x	0	x	i	0
CCCCNC(=O)/C(C#N)=c1\s/c(=C\c2ccccc2OC(F)F)c(=O)n1CCCOC	4.5*	x	2	-1	+	33
N#Cc1ccc(-c2ccccc2)nc1SCC(=O)c1cccc(Cl)c1	x	x	0	0.52	+	1
COc1ccc(Cc2[nH]n3c(=O)cc(C(C)C)nc3c2-c2ccccc2)cc1	-0.24	0.02	0	x	i	10
O=C(OCCN1C(=O)c2cccc3c(N4CCOCC4)ccc(c23)C1=O)c1ccc(Cl)cc1Cl	x	x	9	0.15	+	28
CC1=NN(c2ccccc2)C(=O)/C1=C/c1ccc[nH]1	-0.07	-7.4e-05	0	-0.88	i	1
CCCCc1c(C)nc2ccccc2c1SCCC(=O)O	0.11	0.17	0	x	i	4
COc1ccccc1CC(=O)NC1CC(C)(C)NC(C)(C)C1	3.6*	x	0	0.65	i	-1
NS(=O)(=O)c1ccc(F)c(C(=O)O)c1	-0.26	x	x	x	x	x
O=C(Nc1ccc(Cl)cc1)/C(=C/c1cccc(O)c1)c1nc2ccccc2s1	-0.39	x	0	-2.1	+	0
CCc1ccc2[nH]c(=O)c(CN(CCN(C)C)C(=S)NCc3ccco3)cc2c1	-0.42	-1.8	0	x	i	-2
COc1ccc(NC(=O)C(=O)NNC(=O)C(C)Oc2ccc(Cl)cc2Cl)cc1 (stereo not drawn)	-0.08	4.8*	0	x	i	0
O=C1CSC(c2ccccc2F)N1 (stereo not drawn)	0.54	0.26	x	x	x	x
NCC/C=C1/c2ccccc2CSc2ccccc21	x	-5.2*	0	0.13	i	-1
Clc1ccc(-c2cc(CSc3ccccc3)on2)cc1	x	x	0	-0.45	i	2
O=C(CCl)Nc1cccc2ncccc12	4*	x	0	0.49	i	0
CCc1cccc(NC(=O)CCCCCC2NC(=O)NC2C)c1 (stereo not drawn)	-0.1	0.045	1	x	i	1
NC(=O)NC(=O)COC(=O)/C=C/c1cccs1	-0.64	-0.87	x	x	x	x
COc1c(C)cc(Br)cc1C(=O)Nc1ccc(Cc2ccncc2)cc1	0.71	-0.31	0	x	+	4
O=C(CSc1ncnc2sc3c(c12)CCCCC3)NCc1ccco1	0.18	1.1	0	-1.8	+	2
COC(=O)/C=c1\[nH]c2nnc(C)n2c1=O	-0.24	0.39	x	x	x	x
CC1CC(C)(C)Nc2ccc(N=O)cc21 (stereo not drawn)	4.1*	0.24	0	x	+	-2
COC(=O)Cn1ncc(N2C3CC(CC(C)(C)C3)C2C)c(Cl)c1=O (stereo not drawn)	0.86	0.42	2	0.59	i	14
Cc1c2c(nc3c(C)cccc13)OC(C)C2 (stereo not drawn)	0.15	0.12	-1	0.19	+	-6
CC1CN(C)C(C)c2c1oc1ccc(N)cc21 (stereo not drawn)	-0.19	x	-1	x	i	-3
